The subject of one assay is Bacillus subtilis. The assay can be described thus: Antimicrobial activity against Bacillus subtilis PY79 after 18 to 20 hrs by standard broth microdilution method. The format is functional. In short, it runs like this: (§1)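 Broth microdilution in polystyrene plates. Each well held 0.1 mL of broth medium with drug at 0.03–128 μg/mL and received 5 μL of overnight broth culture adjusted to 1 × 10⁷ to 5 × 10⁷ CFU/ml. Plates were incubated 18–20 h at 37 °C. MIC was the lowest concentration with no visible turbidity. Strains came from a laboratory collection.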

The test system of a further assay is Escherichia coli. The assay can be described thus: Antimicrobial activity against Escherichia coli imp 389 after 18 to 20 hrs by standard broth microdilution method. In kind it is functional. In a few lines: as §1
The next assay concerns Enterococcus faecium. The assay can be described thus: Antimicrobial activity against vancomycin-resistant Enterococcus faecium 379 after 18 to 20 hrs by standard broth microdilution method. In kind it is functional. In short, it runs like this: (§2)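 Broth microdilution: 5 μL overnight culture (1 × 10⁷ to 5 × 10⁷ CFU/ml) added to 0.1 mL broth containing drug at 0.03–128 μg/mL. Incubated 18–20 h at 37 °C. MIC = lowest concentration preventing visual turbidity. Strains from an in-house laboratory collection.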

Assay [1] concerns Staphylococcus aureus. The experiment in a line: Antimicrobial activity against methicillin-resistant Staphylococcus aureus 310 after 18 to 20 hrs by standard broth microdilution method. In kind it is functional. In short, it runs like this:
as §2

Assay [2] relates to Staphylococcus aureus. The experiment in a line: Antimicrobial activity against Staphylococcus aureus 375 after 18 to 20 hrs by standard broth microdilution method. The format is functional. In short, it runs like this:
as §1

The test system of assay [3] is Staphylococcus aureus. The experiment in a line: Antimicrobial activity against Staphylococcus aureus Smith infected in CD1 mouse at 64 mg/kg after 7 days. Further details: dose 64 mg/kg. In kind it is functional, organism-based. In a few lines: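 Female CD-1 mice weighing 20 ± 2 g were infected intraperitoneally with bacteria suspended in broth or in about 5% mucin, at an inoculum lethal to 95–100% of untreated mice within 48 h. A single drug dose was given 0.5 h after infection. Survival was scored at day 7, using five animals per dose level and three or four separate tests pooled.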

Assay [4] concerns Staphylococcus aureus. The assay can be described thus: Antimicrobial activity against Staphylococcus aureus Smith infected in CD1 mouse after 7 days. Particulars: 168 h. The format is functional. In short, it runs like this: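 Female CD-1 mice (20 ± 2 g) infected intraperitoneally with bacteria in broth or ~5% mucin, inoculum lethal to 95–100% of untreated mice within 48 h. Single dose given 0.5 h post-infection. Seven-day survival from three or four tests (five dose levels, five mice per level) pooled; ED50 by probit analysis.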

Values after ≈ are worked out from the molar mass of the structure shown. Active and inactive are the calls of the source. No cut-off for these calls is given here.

Regarding `C=C(CC[C@@H](C)[C@H]1[C@@H](O)C[C@@]2(C)[C@@H]3[C@@H](O)C[C@H]4[C@](C)(C(=O)O)[C@@H](O)CC[C@@]45C[C@@]35CC[C@]12C)C(C)C`, the MIC against Bacillus subtilis is 16 µg/mL (≈ 31.8 µM); against Escherichia coli it was above 128 µg/mL; against Enterococcus faecium it was 8 µg/mL (≈ 15.9 µM); against Staphylococcus aureus [1] it was above 128 µg/mL; in the assay with Staphylococcus aureus [2], 16 µg/mL (≈ 31.8 µM). Also, the ED50 result with Staphylococcus aureus [3] was “inactive”.
For the molecule `CC(C)=CCC[C@@H](C)[C@H]1C[C@H](O)[C@@]2(C)[C@@H]3CC[C@H]4[C@](C)(C(=O)O)[C@@H](O)C[C@H](O)[C@@]45C[C@@]35CC[C@]12C`, the MIC in the assay on Bacillus subtilis is 64 µg/mL (≈ 131 µM); against Escherichia coli it was above 128 µg/mL; in the assay with Enterococcus faecium, 32 µg/mL (≈ 65.5 µM); with Staphylococcus aureus [1], 128 µg/mL (≈ 262 µM); against Staphylococcus aureus [2], 32 µg/mL (≈ 65.5 µM).
For `CN[C@H](CC(C)C)C(=O)N[C@H]1C(=O)N[C@@H](CC(N)=O)C(=O)N[C@H]2C(=O)N[C@H]3C(=O)N[C@H](C(=O)N[C@H](C(=O)O)c4cc(O)cc(O)c4-c4cc3ccc4O)[C@H](O)c3ccc(c(Cl)c3)Oc3cc2cc(c3O[C@@H]2O[C@H](CO)[C@@H](O)[C@H](O)[C@H]2O[C@H]2C[C@](C)(N)[C@H](O)[C@H](C)O2)Oc2ccc(cc2Cl)[C@H]1O` [VANCOMYCIN], the ED50 in the assay on Staphylococcus aureus [4] came to 1 mg/kg.
For `CC1(C)S[C@@H]2[C@H](NC(=O)Cc3ccccc3)C(=O)N2[C@H]1C(=O)O` [PENICILLIN G], the MIC against Bacillus subtilis amounted to 8 µg/mL (≈ 23.9 µM); against Escherichia coli, 2 µg/mL (≈ 5.98 µM); with Enterococcus faecium, 128 µg/mL (≈ 383 µM); with Staphylococcus aureus [1], 128 µg/mL (≈ 383 µM); in the assay on Staphylococcus aureus [2], 0.06 µg/mL (≈ 0.179 µM).
Regarding `CC(C)=CCC[C@@H](C)[C@H]1[C@H](O)C[C@@]2(C)[C@@H]3CC[C@H]4[C@](C)(C(=O)O)[C@@H](O)C[C@H](O)[C@@]45C[C@@]35CC[C@]12C`, the MIC against Bacillus subtilis is 32 µg/mL (≈ 65.5 µM); in the assay on Escherichia coli, 64 µg/mL (≈ 131 µM); against Enterococcus faecium, 8 µg/mL (≈ 16.4 µM); against Staphylococcus aureus [1], 64 µg/mL (≈ 131 µM); against Staphylococcus aureus [2], 32 µg/mL (≈ 65.5 µM).

Values taken from ChEMBL document CHEMBL1150592, “New antimicrobial cycloartane triterpenes from Acalypha communis” (2002).
